Laboratory results as given in ChEMBL document CHEMBL3098105, “7,7'-Diazaindirubin--a small molecule inhibitor of casein kinase 2 in vitro and in cells” (Bioorg Med Chem, 2014).
Calls of active or inactive are those of the source. The calls are words filed in the database; no cut-off is given here.

Assays:
[1] = molecular target: Serine/threonine-protein kinase Chk2 (Homo sapiens) (UniProt O96017); test: Inhibition of CHK2 (unknown origin) assessed as residual activity at 1 uM relative to control
[2] = molecular target: Aurora kinase C (Homo sapiens) (UniProt Q9UQB9); test: Inhibition of Aurora-C (unknown origin) assessed as residual activity at 1 uM relative to control
Sequence of Aurora kinase C (Homo sapiens) (Q9UQB9 whole entry): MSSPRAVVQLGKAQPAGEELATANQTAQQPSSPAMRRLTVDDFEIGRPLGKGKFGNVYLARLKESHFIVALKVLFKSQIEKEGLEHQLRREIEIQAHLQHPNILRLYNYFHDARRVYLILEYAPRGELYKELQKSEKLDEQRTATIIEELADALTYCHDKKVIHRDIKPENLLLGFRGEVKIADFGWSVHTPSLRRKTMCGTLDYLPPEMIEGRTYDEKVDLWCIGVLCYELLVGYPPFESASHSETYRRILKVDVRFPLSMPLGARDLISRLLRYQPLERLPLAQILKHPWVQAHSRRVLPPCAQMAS

[3] = Antiproliferative activity against human Hs 578T cells after 3 days by sulforhodamine B assay; format: functional; settings: 72 h
Summary of the method: (§1)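 Tested in the NCI 60 cell line panel. GI50 is the concentration giving 50% inhibition of cell growth, and values are the mean of two series of tests.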

SN12C = test: Antiproliferative activity against human SN12C cells after 3 days by sulforhodamine B assay; format: functional; settings: 72 h
ACHN = test: Antiproliferative activity against human ACHN cells after 3 days by sulforhodamine B assay; format: functional; settings: 72 h; summary of the method: as §1
SK-MEL-2 = test: Antiproliferative activity against human SK-MEL-2 cells after 3 days by sulforhodamine B assay; format: functional; settings: SK-MEL-2, 72 h; summary of the method: as §1
[4] = molecular target: Serine/threonine-protein kinase PLK2 (Homo sapiens) (UniProt Q9NYY3); test: Inhibition of human Snk assessed as residual activity at 1 uM relative to control
[5] = molecular target: Serine/threonine-protein kinase Sgk3 (Homo sapiens) (UniProt Q96BR1); test: Inhibition of human SGK3 assessed as residual activity at 1 uM relative to control
Sequence of Serine/threonine-protein kinase Sgk3 (Homo sapiens) (Q96BR1 whole entry): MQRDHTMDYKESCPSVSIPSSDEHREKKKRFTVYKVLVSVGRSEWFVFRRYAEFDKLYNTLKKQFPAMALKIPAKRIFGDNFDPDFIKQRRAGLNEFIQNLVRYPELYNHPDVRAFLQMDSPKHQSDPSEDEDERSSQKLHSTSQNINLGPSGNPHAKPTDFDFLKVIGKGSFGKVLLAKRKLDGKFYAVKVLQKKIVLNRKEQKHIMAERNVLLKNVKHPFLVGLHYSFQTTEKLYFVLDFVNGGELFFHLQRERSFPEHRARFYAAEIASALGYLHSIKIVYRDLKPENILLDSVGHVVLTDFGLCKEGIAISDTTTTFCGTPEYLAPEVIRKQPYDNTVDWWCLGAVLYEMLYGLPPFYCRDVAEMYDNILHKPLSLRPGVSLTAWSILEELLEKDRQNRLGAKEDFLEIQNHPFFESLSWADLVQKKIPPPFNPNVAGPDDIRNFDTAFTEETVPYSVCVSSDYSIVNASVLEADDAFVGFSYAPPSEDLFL

[6] = molecular target: Rho-associated protein kinase 2 (Homo sapiens) (UniProt O75116); test: Inhibition of human ROCK-2 assessed as residual activity at 1 uM relative to control
[7] = molecular target: Serine/threonine-protein kinase PLK3 (Homo sapiens) (UniProt Q9H4B4); test: Inhibition of human Plk3 assessed as residual activity at 1 uM relative to control
MCF7 [8] = test: Induction of apoptosis in human MCF7 cells assessed as PARP cleavage at 1 uM after 24 hrs by Western blot analysis; format: functional, cell-based
Summary of the method: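 Cells were lysed in urea lysis buffer (6 M urea, NaF, Na3VO4, protease inhibitors). 20–40 µg protein was run on 10% SDS-PAGE and detected by ECL. Primary antibodies (pAkt S473, PARP, β-actin loading control) were used at 1:1000 overnight at 4 °C. DMSO was the vehicle control. For the pAkt blots, cells were treated for 2 h with Ly294002 as positive control.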

MCF7 [9] = test: Cell cycle arrest in human MCF7 cells assessed as accumulation at G1 phase at 1 uM after 24 hrs using propidium iodide staining by FACS analysis (reference value: 57.74%); format: functional
MCF7 [10] = test: Cell cycle arrest in human MCF7 cells assessed as accumulation at G2/M phase at 0.5 uM after 24 hrs using propidium iodide staining by FACS analysis (reference value: 22.13%); format: functional
[11] = molecular target: Protein kinase C delta type (Homo sapiens) (UniProt Q05655); test: Inhibition of human PKCdelta assessed as residual activity at 1 uM relative to control
[12] = molecular target: Serine/threonine-protein kinase pim-3 (Homo sapiens) (UniProt Q86V86); test: Inhibition of human Pim-3 assessed as residual activity at 1 uM relative to control
[13] = molecular target: Serine/threonine-protein kinase MARK2 (Homo sapiens) (UniProt Q7KZI7); test: Inhibition of human PAR1Balpha assessed as residual activity at 1 uM relative to control
[14] = molecular target: Serine/threonine-protein kinase PAK 5 (Homo sapiens) (UniProt Q9P286); test: Inhibition of human PAK5 assessed as residual activity at 1 uM relative to control
[15] = molecular target: Serine/threonine-protein kinase Nek11 (Homo sapiens) (UniProt Q8NG66); test: Inhibition of human NEK11 assessed as residual activity at 1 uM relative to control
Sequence of Serine/threonine-protein kinase Nek11 (Homo sapiens) (Q8NG66 whole entry): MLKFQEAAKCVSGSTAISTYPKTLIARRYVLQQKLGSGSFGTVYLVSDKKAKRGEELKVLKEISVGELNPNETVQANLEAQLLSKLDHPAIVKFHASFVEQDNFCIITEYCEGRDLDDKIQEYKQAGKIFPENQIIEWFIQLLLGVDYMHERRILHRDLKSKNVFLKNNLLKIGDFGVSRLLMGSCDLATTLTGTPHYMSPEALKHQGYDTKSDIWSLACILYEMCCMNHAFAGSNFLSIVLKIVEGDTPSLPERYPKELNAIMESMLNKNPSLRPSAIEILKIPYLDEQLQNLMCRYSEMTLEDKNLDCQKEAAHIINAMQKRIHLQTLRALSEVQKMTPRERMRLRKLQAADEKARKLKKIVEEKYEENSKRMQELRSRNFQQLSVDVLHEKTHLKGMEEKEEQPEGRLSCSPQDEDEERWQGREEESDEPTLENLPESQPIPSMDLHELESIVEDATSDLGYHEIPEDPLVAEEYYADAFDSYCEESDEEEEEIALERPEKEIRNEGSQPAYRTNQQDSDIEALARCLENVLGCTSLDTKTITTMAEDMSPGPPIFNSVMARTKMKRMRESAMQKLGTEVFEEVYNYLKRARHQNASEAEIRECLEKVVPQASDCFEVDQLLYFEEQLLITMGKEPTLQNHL

[16] = molecular target: Serine/threonine-protein kinase Nek7 (Homo sapiens) (UniProt Q8TDX7); test: Inhibition of human NEK7 assessed as residual activity at 1 uM relative to control
Sequence of Serine/threonine-protein kinase Nek7 (Homo sapiens) (Q8TDX7 whole entry, looked up): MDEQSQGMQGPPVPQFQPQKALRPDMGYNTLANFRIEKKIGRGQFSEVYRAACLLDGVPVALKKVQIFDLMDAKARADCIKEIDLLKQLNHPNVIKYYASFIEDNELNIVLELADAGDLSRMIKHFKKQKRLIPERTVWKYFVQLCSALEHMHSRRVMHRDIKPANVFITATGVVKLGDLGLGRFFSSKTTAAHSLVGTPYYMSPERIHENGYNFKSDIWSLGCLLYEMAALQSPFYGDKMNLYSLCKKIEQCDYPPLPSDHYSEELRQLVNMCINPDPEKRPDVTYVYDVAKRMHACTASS

[17] = molecular target: Serine/threonine-protein kinase Nek3 (Homo sapiens) (UniProt P51956); test: Inhibition of human NEK3 assessed as residual activity at 1 uM relative to control
[18] = molecular target: Serine/threonine-protein kinase mTOR (Homo sapiens) (UniProt P42345); test: Inhibition of human mTOR assessed as residual activity at 1 uM relative to control
[19] = molecular target: Maternal embryonic leucine zipper kinase (Homo sapiens) (UniProt Q14680); test: Inhibition of human MELK assessed as residual activity at 1 uM relative to control
[20] = molecular target: Vascular endothelial growth factor receptor 2 (Homo sapiens) (UniProt P35968); test: Inhibition of human KDR assessed as residual activity at 1 uM relative to control
Sequence of Vascular endothelial growth factor receptor 2 (Homo sapiens) (P35968 whole entry): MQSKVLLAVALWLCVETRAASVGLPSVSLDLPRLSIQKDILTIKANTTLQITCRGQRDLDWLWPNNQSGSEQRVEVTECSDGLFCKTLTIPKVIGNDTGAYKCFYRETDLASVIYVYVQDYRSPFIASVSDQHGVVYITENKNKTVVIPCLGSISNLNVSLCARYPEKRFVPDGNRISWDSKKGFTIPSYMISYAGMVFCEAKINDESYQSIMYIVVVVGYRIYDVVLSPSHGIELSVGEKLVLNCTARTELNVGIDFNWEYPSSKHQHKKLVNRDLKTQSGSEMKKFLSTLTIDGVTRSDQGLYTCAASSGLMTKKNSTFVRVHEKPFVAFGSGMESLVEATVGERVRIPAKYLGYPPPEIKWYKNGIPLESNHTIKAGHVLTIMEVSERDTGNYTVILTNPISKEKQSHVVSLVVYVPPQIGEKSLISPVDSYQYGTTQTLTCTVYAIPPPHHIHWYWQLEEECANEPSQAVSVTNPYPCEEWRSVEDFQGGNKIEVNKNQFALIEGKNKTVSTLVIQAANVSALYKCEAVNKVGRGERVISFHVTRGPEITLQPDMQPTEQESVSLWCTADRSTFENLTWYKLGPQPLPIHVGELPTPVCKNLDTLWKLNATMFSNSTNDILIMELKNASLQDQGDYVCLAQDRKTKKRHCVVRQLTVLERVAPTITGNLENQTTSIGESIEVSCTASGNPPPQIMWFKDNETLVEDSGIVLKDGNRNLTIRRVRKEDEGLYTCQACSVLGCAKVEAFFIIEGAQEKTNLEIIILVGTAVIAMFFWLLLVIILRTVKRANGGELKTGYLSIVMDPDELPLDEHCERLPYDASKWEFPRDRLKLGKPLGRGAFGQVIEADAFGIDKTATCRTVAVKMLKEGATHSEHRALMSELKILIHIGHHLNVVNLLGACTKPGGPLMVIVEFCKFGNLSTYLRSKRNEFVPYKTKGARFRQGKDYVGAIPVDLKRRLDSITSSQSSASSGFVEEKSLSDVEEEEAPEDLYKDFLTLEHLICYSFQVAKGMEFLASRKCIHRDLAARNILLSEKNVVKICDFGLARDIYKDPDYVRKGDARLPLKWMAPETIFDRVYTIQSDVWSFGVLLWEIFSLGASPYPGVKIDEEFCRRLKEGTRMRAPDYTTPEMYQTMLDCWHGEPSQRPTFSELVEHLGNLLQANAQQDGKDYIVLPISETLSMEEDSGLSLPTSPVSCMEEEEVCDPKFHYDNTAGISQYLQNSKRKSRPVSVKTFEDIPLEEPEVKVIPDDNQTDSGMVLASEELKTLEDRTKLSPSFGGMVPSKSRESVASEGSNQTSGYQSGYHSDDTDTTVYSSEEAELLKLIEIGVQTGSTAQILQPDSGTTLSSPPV

[21] = molecular target: Interleukin-1 receptor-associated kinase 4 (Homo sapiens) (UniProt Q9NWZ3); test: Inhibition of human IRAK4 assessed as residual activity at 1 uM relative to control
[22] = molecular target: Serine/threonine-protein kinase haspin (Homo sapiens) (UniProt Q8TF76); test: Inhibition of human Haspin assessed as residual activity at 1 uM relative to control
[23] = molecular target: Vascular endothelial growth factor receptor 1 (Homo sapiens) (UniProt P17948); test: Inhibition of human Flt1 assessed as residual activity at 1 uM relative to control
[24] = molecular target: Ephrin type-B receptor 2 (Homo sapiens) (UniProt P29323); test: Inhibition of human EphB2 assessed as residual activity at 1 uM relative to control
Sequence of Ephrin type-B receptor 2 (Homo sapiens) (P29323 whole entry): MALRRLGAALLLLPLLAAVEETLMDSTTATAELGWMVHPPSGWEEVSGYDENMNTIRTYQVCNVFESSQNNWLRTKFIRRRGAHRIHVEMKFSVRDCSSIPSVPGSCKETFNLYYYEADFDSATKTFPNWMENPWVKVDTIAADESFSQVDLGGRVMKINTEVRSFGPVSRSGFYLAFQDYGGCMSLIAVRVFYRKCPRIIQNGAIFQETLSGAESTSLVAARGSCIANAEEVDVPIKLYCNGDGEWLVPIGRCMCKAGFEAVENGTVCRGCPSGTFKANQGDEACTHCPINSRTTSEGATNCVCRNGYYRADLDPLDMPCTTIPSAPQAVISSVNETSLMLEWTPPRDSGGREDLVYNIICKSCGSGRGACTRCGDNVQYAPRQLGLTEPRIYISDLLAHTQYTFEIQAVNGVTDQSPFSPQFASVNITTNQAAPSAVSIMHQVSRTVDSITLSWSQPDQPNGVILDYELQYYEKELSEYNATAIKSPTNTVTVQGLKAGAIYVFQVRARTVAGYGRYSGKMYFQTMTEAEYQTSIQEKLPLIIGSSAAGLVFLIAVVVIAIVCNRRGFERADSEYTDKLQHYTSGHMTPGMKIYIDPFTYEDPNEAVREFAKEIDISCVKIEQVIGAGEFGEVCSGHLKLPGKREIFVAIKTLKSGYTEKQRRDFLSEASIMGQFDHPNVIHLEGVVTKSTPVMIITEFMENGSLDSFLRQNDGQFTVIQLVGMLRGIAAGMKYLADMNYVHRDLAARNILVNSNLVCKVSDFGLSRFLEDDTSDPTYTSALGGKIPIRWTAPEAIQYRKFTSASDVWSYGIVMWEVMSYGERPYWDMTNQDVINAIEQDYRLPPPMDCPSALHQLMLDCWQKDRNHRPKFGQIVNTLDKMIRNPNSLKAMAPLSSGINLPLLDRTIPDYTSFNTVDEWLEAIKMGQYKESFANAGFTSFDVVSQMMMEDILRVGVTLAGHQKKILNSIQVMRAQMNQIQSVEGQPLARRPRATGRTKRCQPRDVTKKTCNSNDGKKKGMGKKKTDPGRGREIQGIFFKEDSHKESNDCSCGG

[25] = molecular target: Ephrin type-A receptor 5 (Homo sapiens) (UniProt P54756); test: Inhibition of human EphA5 assessed as residual activity at 1 uM relative to control
[26] = molecular target: T1, Cyclin-dependent kinase 1/cyclin B1 (Homo sapiens) (UniProt P06493+P14635); test: Inhibition of human CDK1/cyclinB assessed as residual activity at 1 uM relative to control; format: protein-complex assay
T1 sequence (P06493 whole entry, looked up): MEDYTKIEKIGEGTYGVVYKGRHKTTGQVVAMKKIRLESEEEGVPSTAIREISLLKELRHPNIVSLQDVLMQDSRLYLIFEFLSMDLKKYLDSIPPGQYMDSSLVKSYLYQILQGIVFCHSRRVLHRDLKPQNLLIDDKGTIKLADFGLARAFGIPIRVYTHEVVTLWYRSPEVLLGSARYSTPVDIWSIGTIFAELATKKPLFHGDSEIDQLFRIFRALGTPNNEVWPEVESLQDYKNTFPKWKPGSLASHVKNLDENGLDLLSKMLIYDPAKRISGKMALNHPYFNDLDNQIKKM
T1 sequence (P14635 whole entry, looked up): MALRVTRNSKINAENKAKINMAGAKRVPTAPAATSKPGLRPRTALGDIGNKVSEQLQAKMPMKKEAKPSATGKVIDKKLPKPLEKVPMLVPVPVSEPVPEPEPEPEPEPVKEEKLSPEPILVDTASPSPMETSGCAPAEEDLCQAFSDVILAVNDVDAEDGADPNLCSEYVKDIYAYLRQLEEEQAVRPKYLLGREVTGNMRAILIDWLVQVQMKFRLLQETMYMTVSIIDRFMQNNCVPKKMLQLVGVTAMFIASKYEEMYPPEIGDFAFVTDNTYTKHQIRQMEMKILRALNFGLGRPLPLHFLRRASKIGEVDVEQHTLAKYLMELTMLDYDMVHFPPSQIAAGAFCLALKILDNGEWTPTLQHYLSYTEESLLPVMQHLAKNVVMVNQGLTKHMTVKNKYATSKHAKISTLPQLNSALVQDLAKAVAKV

[27] = molecular target: Tyrosine-protein kinase ABL2 (Homo sapiens) (UniProt P42684); test: Inhibition of human Arg assessed as residual activity at 1 uM relative to control
[28] = molecular target: Proto-oncogene tyrosine-protein kinase Src (Homo sapiens) (UniProt P12931); test: Inhibition of SRC (unknown origin) assessed as residual activity at 10 uM relative to control
[29] = molecular target: Insulin-like growth factor 1 receptor (Homo sapiens) (UniProt P08069); test: Inhibition of IGF1-R (unknown origin) assessed as residual activity at 10 uM relative to control
[30] = molecular target: Cyclin-dependent kinase 4/cyclin D1 (Homo sapiens) (UniProt P11802+P24385); test: Inhibition of CDK4/CycD1 (unknown origin) assessed as residual activity at 10 uM relative to control; format: protein-complex assay
[31] = molecular target: T1, Cyclin-dependent kinase 1/cyclin B1 (Homo sapiens); test: Inhibition of CDK1/CycB1 (unknown origin) assessed as residual activity at 10 uM relative to control; format: protein-complex assay
[32] = molecular target: Aurora kinase C (Homo sapiens) (UniProt Q9UQB9); test: Inhibition of Aurora-C (unknown origin) assessed as residual activity at 10 uM relative to control
[33] = molecular target: Vascular endothelial growth factor receptor 2 (Homo sapiens) (UniProt P35968); test: Inhibition of VEGF-R2 (unknown origin) assessed as residual activity at 1 uM relative to control
[34] = molecular target: RAF proto-oncogene serine/threonine-protein kinase (Homo sapiens) (UniProt P04049); test: Inhibition of RAF1 (unknown origin) assessed as residual activity at 1 uM relative to control

O=C1Nc2ncccc2/C1=C1/Nc2ncccc2C1=O
Activity [1]: 89%
Activity [2]: 89%
GI50 [3]: 1670 nM
GI50 (SN12C): 1410 nM
GI50 (ACHN): 1480 nM
GI50 (SK-MEL-2): 1710 nM
Activity [4]: 83%
Activity [5]: 113%
Activity [6]: 114%
Activity [7]: 104%
Activity (MCF7 [8]): Active
Activity (MCF7 [9]): 63.05%
Activity (MCF7 [10]): 21.21%
Activity [11]: 126%
Activity [12]: 74%
Activity [13]: 53%
Activity [14]: 61%
Activity [15]: 73%
Activity [16]: 57%
Activity [17]: 109%
Activity [18]: 99%
Activity [19]: 87%
Activity [20]: 76%
Activity [21]: 93%
Activity [22]: 64%
Activity [23]: 96%
Activity [24]: 127%
Activity [25]: 125%
Activity [26]: 101%
Activity [27]: 98%
Activity [28]: 107%
Activity [29]: 94%
Activity [30]: 88%
Activity [31]: 89%
Activity [32]: 76%
Activity [33]: 93%
Activity [34]: 97%
